Compound activity deposited in PubChem by several laboratories.
Ba/F3 V617F tox: loss of viability in JAK2V617F-driven Ba/F3 cells. AID 1446. inhibition, % at 5.6 µM. Ba/F3 EpoR-JAK2V617F viability, ATP luminescence. 1.1% of 220,000 active;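 active means inhibition above the campaign mean plus 3 SD over all tested compounds, cut at about 24% in these data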;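 further: cytokine-independent growth of Ba/F3 cells driven by EpoR plus mutant JAK2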
bCat nuc transl: beta-catenin nuclear translocation modulation. HeLa beta-catenin nuclear translocation, immunofluorescence imaging. nuclear translocation activity, % at 5 µM. 0.3% of 190,000 active;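 active means nuclear translocation activity above 50% at 5 µM, with a well cell count of 50 or more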;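 further: per-cell ratio of nuclear to cytoplasmic median beta-catenin stain intensity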
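Test system: human HeLa cells, native beta-catenin. Compound dosing: 5 µM primary single dose, 0.1% DMSO, 0.02–20 µM confirmation series. Incubation: compound exposure 24 h at 37°C. Detection: beta-catenin immunostaining with DAPI counterstain, 20x imaging, 6 fields/well. Read-out basis: Nuclear/cytoplasmic beta-catenin signal ratio, % activation.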
APP 5UTR inh: APP translation inhibition. inhibition, % at 2 µM. 0.82% of 190,000 active. AID 1285. SH-SY5Y APP 5'UTR-luciferase reporter, luminescence;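 active means inhibition above a set limit, derived from the sample mean plus 3 SD, cut at about 45% in these data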
Lmaj promast: reduces viability of Leishmania major promastigotes; resazurin fluorescence viability; 9% of 200,000 active; inhibition, % at 10 µM; in the data active means inhibition above about 50%;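 further: promastigotes grown with compound for 44 hours at 28 °C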
MT stabilizer: stabilizes microtubules in HeLa cells; 0.83% of 200,000 active; HeLa tubulin immunostaining HCS, 24 h; share of cells brighter than vehicle mean+2SD; % tubulin-high responders, % at 10 µM;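 active means plate Z-score above 3 for both tubulin-high and condensed-nucleus cell shares, with cell loss under 80%, at 10 µM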;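 further: anti alpha tubulin signal scored within the nucleus-defined area of each cell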
BaF3 parental: parental Ba/F3 viability inhibition as JAK2V617F counter-screen. 1.1% of 220,000 active. inhibition, % at 5.6 µM. AID 1486. CellTiter-Glo ATP luminescence;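 active means inhibition above a per-campaign cutoff, the mean inhibition of all tested compounds plus 3 SD, cut at about 27% in these data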
Hits are given with their value; - = inactive; . = no result shown. Sampled rows, rich in hits. Any-hit rate of the full collection: about 9.6%.

SMILES	Ba/F3 V617F tox	bCat nuc transl	APP 5UTR inh	Lmaj promast	MT stabilizer	BaF3 parental
CC(/C=N/N1CCN(c2ccccn2)CC1)=C\c1ccccc1	-	-	-	-	-	-
COc1ccc(C(=O)N2CCC(C(=O)Nc3ccc4c(c3)OCO4)CC2)cc1	-	-	-	52.3	-	-
CCn1c(=O)cc(SCC(=O)N2CCN(c3ccccc3F)CC2)c2ccccc21	-	-	-	53	-	-
C[n+]1c2n(c3ccccc31)N=C(c1ccccc1)CS2	91	-	-	98	-	68
O=C(O)/C=C/C(=O)Nc1c(F)cccc1F	-	-	.	.	.	-
CCCn1c(NC(=O)c2cccc(C)c2C)nc2ccccc21	-	.	-	98	-	-
O=C(NC1CC1)C1CCN(C2CCN(C(=O)CCOc3ccccc3)CC2)CC1	-	-	-	-	-	-
CSC(=CC(=O)c1ccccc1)SC	-	.	-	85	-	-
O=S(=O)(NCc1cccnc1)c1ccc(Cl)s1	-	-	-	-	-	-
COc1ccc(/C=C/C(=O)c2ccc(C)c([N+](=O)[O-])c2)cc1O	-	-	-	100.0	-	-
Cc1cc(C)cc(NC(=S)NCCCO)c1	-	-	-	-	-	-
Cc1cc(Br)ccc1NC(=O)CNC(=O)Cn1ncc(Cl)c(Cl)c1=O	-	-	96	-	-	-
CCCCC/C(=N\NC(=O)CCC(=O)NCc1ccccc1)c1ccccc1	-	-	-	-	-	-
Cc1ccc(Cn2cnc3ccccc32)cc1	-	-	-	77.5	-	-
Cc1ccc(-n2c(C)cc(C)c(C#N)c2=O)cc1C	-	-	-	-	-	-
Cc1cccc(N2CCN(C(=O)c3cn(C)c(=O)c4c3c3ccccc3n4C)CC2)c1C	-	-	-	-	-	-
OCC1(Cc2ccc(Cl)cc2)CCN(CC2CC=CCC2)CC1 (centres undefined)	-	-	-	87.4	-	-
CN1CCN(C(=O)Nc2ccc3c(c2)N(C)C(=O)c2ccccc2S3)CC1	-	-	-	98	-	-
O=C(NC1CCN(Cc2ccccc2)CC1)c1ccc2c(c1)[nH]c(=O)n2Cc1ccc(F)cc1	-	-	-	-	-	-
O=C(NCCN1CCOCC1)c1ccc([N+](=O)[O-])cc1[N+](=O)[O-]	-	-	-	71	-	-
Cc1ccsc1/C=N/Nc1nc2ccccc2[nH]1	-	-	-	-	-	-
CCc1ccc(OCC(=O)Nc2ccc(N3CCN(S(C)(=O)=O)CC3)cc2)cc1	-	-	-	-	-	-
COc1ccc(NC(=O)COc2ccc(/C=N/NC(=O)c3cccnc3)cc2OC)cc1	-	-	-	55	-	-
Cc1cc(C)c(NC(=O)COC(=O)CCc2ccc(S(=O)(=O)N3CCCCC3)cc2)c(C)c1	-	-	-	-	-	-
COc1ccc(C2C(C#N)=C(N)Oc3c2sc2nc(C)cc(C)c32)cc1 (centres undefined)	-	-	-	100	-	-
SMILES	Ba/F3 V617F tox	bCat nuc transl	APP 5UTR inh	Lmaj promast	MT stabilizer	BaF3 parental
CCOc1ccc(N2C(=O)CS/C2=N/NC(=O)COc2ccc3ccccc3c2)cc1	-	.	-	99.2	-	-
CC(C)(O)CCCC(C)(O)c1ccc(C(=O)O)cc1O (centres undefined)	.	-	.	.	.	.
CCCNCC1COc2ccccc2O1 (centres undefined)	-	.	-	-	-	-
CCC(=O)Nc1nc2ccccc2n1Cc1ccc(C)cc1	-	-	-	99	-	-
O=c1c(-c2ccc(Br)cc2)coc2c(CN3CCOCC3)c(O)ccc12	-	-	-	99.5	-	-
O=C(COc1ccc(Br)cc1)Nc1ccc([N+](=O)[O-])cn1	-	.	-	-	-	-
Cc1ccc(-c2cc(C(=O)N/N=C/c3c(C)nn(-c4ccccc4)c3C)[nH]n2)cc1	-	102	95	71	-	-
N#Cc1c(SCC(N)=O)nc2c(c1-c1ccc(OCc3ccccc3)cc1)CCCC2	-	.	-	-	-	-
Cc1cc(C(=O)CSc2n[nH]c(N)n2)c(C)n1-c1ccc2c(c1)OCO2	-	-	-	60	-	-
Brc1ccc(N/N=C(/N=Nc2nn[nH]n2)c2ccccc2)cc1	-	-	58	-	-	-
COc1ccc(NC(=O)c2ccc(S(=O)(=O)N3CCOCC3)cc2)c(OC)c1	-	-	-	-	-	-
Cc1ccc(C(=O)OCC(=O)Nc2sc3c(c2C#N)CCC3)cc1	-	-	-	52	-	-
Cc1ccn2c(Nc3ccccc3)c(-c3ccccn3)nc2c1	-	-	59	101	-	-
S=C(Nc1ccccc1Cl)N(CCCN1CCOCC1)Cc1ccco1	-	-	-	85	-	-
Cc1ccc(NC(=O)C2=C(O)CCn3c2nc2ccccc23)cc1	-	-	-	57	-	-
CCOc1cc(CNCCO)cc(Br)c1OCc1ccccc1Cl	-	-	-	100	-	-
CN1CCN(c2ccc([N+](=O)[O-])c(-n3nc(-c4ccccc4)c4ccccc4c3=O)c2)CC1	-	-	-	99	-	-
Cc1ccc(NC(=O)COC(=O)Cn2nc(C)c([N+](=O)[O-])c2C)c([N+](=O)[O-])c1	-	.	-	-	-	-
CCn1cc(CN2CCN(CCc3ccccc3)C(CCO)C2)c(C)n1 (centres undefined)	-	-	-	-	-	-
COC(=O)c1cc(=O)n(Cc2cccs2)c(=NCc2cccs2)s1	-	-	-	-	-	-
O=C(NC1CCCCC1)C(c1ccncc1)N(Cc1ccc2c(c1)OCO2)C(=O)c1cnsn1 (centres undefined)	-	-	-	-	-	-
CCC(C)c1ccccc1NC(=O)COC(=O)c1ccc2c(c1)S(=O)(=O)c1ccccc1C2=O (centres undefined)	-	-	-	-	-	-
N#Cc1cc2ccccc2nc1SCc1cccnc1	-	-	-	-	-	-
O=C(/C=C/Sc1ccccc1)c1ccccc1	-	.	-	59	-	-
O=C(CCC1CCCCC1)NNC(=O)NC12CC3CC(CC(C3)C1)C2	-	.	-	-	-	-
SMILES	Ba/F3 V617F tox	bCat nuc transl	APP 5UTR inh	Lmaj promast	MT stabilizer	BaF3 parental
CC(C)(C)c1ccc(S(=O)(=O)N2CCC(O)(c3ccc(Cl)cc3)CC2)cc1	-	-	.	.	.	-
Brc1ccc(CN2CCN(c3ccccn3)CC2)s1	-	-	-	-	-	-
CCN(CC)C(=O)Cn1nnc(-c2ccc(C)o2)n1	-	-	-	-	-	-
COC(=O)c1sccc1NC(=O)COc1ccccc1Cl	-	-	-	-	-	-
Clc1ccc(OCCCCCN2CCCC2)c(Br)c1	-	-	-	98.0	-	-
Cc1ccc(C(=O)N/C(=C/c2cccs2)C(=O)NCc2ccco2)cc1	-	-	-	-	-	-
CC(C)Oc1snc(Cl)c1C(N)=O	-	-	-	-	-	-
